We go through 7 compounds from ChEMBL document CHEMBL1255315, “The hepatitis C virus replicon presents a higher barrier to resistance to nucleoside analogs than to nonnucleoside polymerase or protease inhibitors” (Antimicrob Agents Chemother, 2008).

Series [1] concerns Hepatitis C virus. Nature of the series: Antiviral activity against Hepatitis C virus subtype 1b Con1 infected in human HuH7 cells after 3 days by luciferase reporter gene assay. Type of series: functional, organism-based, Hepacivirus hominis. The conditions noted are these: Con1, Huh-7, 72 h. In short, it runs like this: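 Huh7-derived 2209-23 cells stably carrying a GT 1b Con1 subgenomic replicon encoding Renilla luciferase, incubated with compound for 3 days. The EC50 is the concentration that reduces reporter luciferase activity by 50% versus untreated controls. Values are reported as mean ± SD over repeated experiments, with the number of experiments differing by compound.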
Background: A reporter such as luciferase makes a cellular process visible.

The nature of series [2]: Cytotoxicity against human HuH7 cells. The format is cell-based, Huh-7. In short, it runs like this: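 Viability of the stable GT 1b Con1 replicon cells was measured by MTT or WST-1 assay to give CC50, the 50% cytotoxic concentration. The number of experiments matched the EC50 determinations, and values are reported as mean ± SD.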
Series [3] concerns Hepatitis C virus. Nature of the series: Antiviral activity against HCV infected in human assessed as log reduction in viral load at 4500 […] BID. Type of series: functional, Hepacivirus hominis.
Series [4] deals with Hepatitis C virus. Nature of the series: Antiviral activity against HCV infected in human assessed as log reduction in viral load measured on day 4 postdose. The format is functional, Hepacivirus hominis.
For series [5], the system named is Hepatitis C virus. Nature of the series: Antiviral activity against HCV subtype 1b infected in human HuH7 cells assessed as number of resistant colonies formed at 10 times EC50 after 3 weeks. The format is functional, Hepacivirus hominis, genotype 1b, Huh-7. Put shortly: (§1)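 Huh7 cells stably carrying a GT 1b subgenomic neoR replicon, seeded at 1 × 10^5 cells/well with 0.5 mg/ml G418, were exposed to one or two inhibitors at multiples of EC50 (from the 3-day Con1 2209-23 luciferase assay). Medium was changed twice weekly, with a 1:4 split at ~95% confluence. After 3 weeks, cells were formaldehyde-fixed and crystal violet-stained, and colonies were counted.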

Series [6] concerns Hepatitis C virus. Nature of the series: Antiviral activity against HCV subtype 1b infected in human HuH7 cells assessed as number of resistant colonies formed at 15 times EC50 after 3 weeks. The format is functional, Hepacivirus hominis, genotype 1b, Huh-7. In short, it runs like this: as §1
Series [7] deals with Hepatitis C virus. Nature of the series: Antiviral activity against HCV genotype 1 infected in human assessed as log reduction in viral load at 750 mg administered every 8 hrs for 14 days.
For series [8], the system named is Hepatitis C virus. Nature of the series: Antiviral activity against HCV infected in human assessed as log reduction in viral load at 800 […] SID. Type of series: functional, Hepacivirus hominis.

For orientation: EC50 means the concentration at which the effect is half-maximal. The term CC50 denotes the concentration at which the toxic effect on the cells reaches its halfway point. Take `C[C@@]1(F)[C@H](O)[C@@H](CO)O[C@H]1n1ccc(N)nc1=O`: the EC50 in the series on Hepatitis C virus [1] came to 0.61 µM. The CC50 in series [2] is over 100 µM.
As to `C[C@@]1(O)[C@H](O)[C@@H](CO)O[C@H]1n1ccc(N)nc1=O`, the EC50 in the series on Hepatitis C virus [1] turned out to be 1.23 µM. Also, the CC50 in series [2] was over 100 µM.
In the same order, the values of `[N-]=[N+]=N[C@]1(CO)O[C@@H](n2ccc(N)nc2=O)[C@H](O)[C@@H]1O` [4'-AZIDOCYTIDINE] are 1.28 µM and over 100 µM.
Take `CC(C)C(=O)OC[C@@]1(N=[N+]=[N-])O[C@@H](n2ccc(N)nc2=O)[C@H](OC(=O)C(C)C)[C@@H]1OC(=O)C(C)C` [BALAPIRAVIR]: in the series with Hepatitis C virus [3], the FC is recorded as 3.7.
In the case of `CNC(=O)c1c(-c2ccc(F)cc2)oc2cc(N(CCO)S(C)(=O)=O)c(C3CC3)cc12` [NESBUVIR], the FC in the series with Hepatitis C virus [4] amounted to 1.4. The compound also displayed an EC50 with Hepatitis C virus [1] of 0.017 µM. In series [2], the CC50 was over 100 µM. Besides, the values for the Activity in the series on Hepatitis C virus [5] and in the series with Hepatitis C virus [6] were 60 and 36, respectively.
As for `CCC[C@H](NC(=O)[C@@H]1[C@H]2CCC[C@H]2CN1C(=O)[C@@H](NC(=O)[C@@H](NC(=O)c1cnccn1)C1CCCCC1)C(C)(C)C)C(=O)C(=O)NC1CC1` [TELAPREVIR], the EC50 with Hepatitis C virus [1] stood at 0.56 µM. The CC50 in series [2] was found to be 26.7 µM. Also, the Activity was 93 with Hepatitis C virus [6] and over 4 log10IU/ml in the series on Hepatitis C virus [7].
On to `CC(C)[C@H](N)C(=O)O[C@@H]1[C@@H](CO)O[C@@H](n2ccc(N)nc2=O)[C@]1(C)O` [VALOPICITABINE], for which the FC with Hepatitis C virus [8] amounted to 1.2.
